Assay results reported in ChEMBL document CHEMBL3872252, “New bithiazolyl hydrazones: Novel synthesis, characterization and antitubercular evaluation” (Bioorg Med Chem Lett, 2017).
In brackets after ≈: the same amount, converted by molar mass.

Assays:
[1] = Antitubercular activity against Mycobacterium tuberculosis H37Ra ATCC 25177 dormant stage infected in human THP1 cells measured on day 12 by nitrate reductase assay; type: functional, THP-1; settings: ATCC 25177, 288 h
[2] = Antitubercular activity against Mycobacterium tuberculosis H37Ra ATCC 25177 active stage infected in human THP1 cells measured on day 8 by nitrate reductase assay; type: functional, THP-1; settings: ATCC 25177, 192 h
[3] = Antitubercular activity against Mycobacterium tuberculosis H37Ra ATCC 25177 active stage measured on day 8 by XTT reduction menadione based two-fold dilution assay; type: functional; settings: ATCC 25177, 192 h
How it was run: (§1)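 M. tuberculosis H37Ra ATCC 25177 was exposed to 0.7–100 μg/mL in two-fold steps (0.7, 1.5, 3.1 … 100). Active stage was read after 8 days and dormant stage after 12 days of incubation. Inhibition was read by XTT reduction menadione assay (XRMA), absorbance 470 nm. MIC90 is the concentration giving ≥90% inhibition (µg/mL).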

[4] = Antitubercular activity against Mycobacterium tuberculosis H37Ra ATCC 25177 dormant stage measured on day 12 by XTT reduction menadione based two-fold dilution assay; type: functional; settings: ATCC 25177, 288 h; how it was run: as §1
[5] = Antitubercular activity against Mycobacterium bovis BCG ATCC 35743 active stage measured on day 8 by nitrate reductase based two-fold dilution assay; type: functional, Mycobacterium bovis BCG str. ATCC 35743; settings: Mycobacterium tuberculosis variant bovis BCG, ATCC 35743, 192 h
[6] = Antitubercular activity against Mycobacterium bovis BCG ATCC 35743 dormant stage measured on day 12 by nitrate reductase based two-fold dilution assay; type: functional, Mycobacterium bovis BCG str. ATCC 35743; settings: Mycobacterium tuberculosis variant bovis BCG, ATCC 35743, 288 h
[7] = Cytotoxicity against human THP1 cells by MTT assay; type: toxicity, cell-based, THP-1
[8] = Cytotoxicity against human MCF7 cells by MTT assay; type: toxicity, cell-based
[9] = Cytotoxicity against human HCT116 cells by MTT assay; type: toxicity, cell-based, HCT-116
[10] = Selectivity index, ratio of GI50 for human MCF7 cells to MIC90 for Mycobacterium tuberculosis H37Ra ATCC 25177 active stage; type: toxicity, cell-based; settings: read-out: Selectivity Index
How it was run: (§2)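 Cytotoxicity was measured on human MCF-7, HCT116 and THP-1 cells by MTT assay, with paclitaxel as reference. GI50 is the concentration inhibiting 50% of cell growth. The selectivity index is GI50 for the given cell line divided by MIC90 for the given mycobacterial strain and stage.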

[11] = Selectivity index, ratio of GI50 for human MCF7 cells to MIC90 for Mycobacterium tuberculosis H37Ra ATCC 25177 dormant stage; type: toxicity, cell-based; settings: read-out: Selectivity Index
How it was run: (§3)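 Cytotoxicity was measured on human MCF-7, HCT116 and THP-1 cells by MTT assay, with paclitaxel as reference. The selectivity index is GI50 for the given cell line divided by MIC90 for the given mycobacterial strain and stage.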

[12] = Selectivity index, ratio of GI50 for human MCF7 cells to MIC90 for Mycobacterium bovis BCG ATCC 35743 active stage; type: toxicity, cell-based; settings: read-out: Selectivity Index; how it was run: as §2
[13] = Selectivity index, ratio of GI50 for human MCF7 cells to MIC90 for Mycobacterium bovis BCG ATCC 35743 dormant stage; type: toxicity, cell-based; settings: read-out: Selectivity Index; how it was run: as §3
[14] = Selectivity index, ratio of GI50 for human HCT116 cells to MIC90 for Mycobacterium tuberculosis H37Ra ATCC 25177 active stage; type: toxicity, cell-based, HCT-116; settings: read-out: Selectivity Index; how it was run: as §2
[15] = Selectivity index, ratio of GI50 for human HCT116 cells to MIC90 for Mycobacterium tuberculosis H37Ra ATCC 25177 dormant stage; type: toxicity, cell-based, HCT-116; settings: read-out: Selectivity Index; how it was run: as §3
[16] = Selectivity index, ratio of GI50 for human HCT116 cells to MIC90 for Mycobacterium bovis BCG ATCC 35743 active stage; type: toxicity, cell-based, HCT-116; settings: read-out: Selectivity Index; how it was run: as §2
[17] = Selectivity index, ratio of GI50 for human HCT116 cells to MIC90 for Mycobacterium bovis BCG ATCC 35743 dormant stage; type: toxicity, cell-based, HCT-116; settings: read-out: Selectivity Index; how it was run: as §3
[18] = Selectivity index, ratio of GI50 for human THP1 cells to MIC90 for Mycobacterium tuberculosis H37Ra ATCC 25177 active stage; type: toxicity, cell-based, THP-1; settings: read-out: Selectivity Index; how it was run: as §2
[19] = Selectivity index, ratio of GI50 for human THP1 cells to MIC90 for Mycobacterium tuberculosis H37Ra ATCC 25177 dormant stage; type: toxicity, cell-based, THP-1; settings: read-out: Selectivity Index; how it was run: as §3
[20] = Selectivity index, ratio of GI50 for human THP1 cells to MIC90 for Mycobacterium bovis BCG ATCC 35743 active stage; type: toxicity, cell-based, THP-1; settings: read-out: Selectivity Index; how it was run: as §2
[21] = Selectivity index, ratio of GI50 for human THP1 cells to MIC90 for Mycobacterium bovis BCG ATCC 35743 dormant stage; type: toxicity, cell-based, THP-1; settings: read-out: Selectivity Index; how it was run: as §3
Escherichia coli [22] = experiment: Antibacterial activity against Escherichia coli; type: functional
Pseudomonas aeruginosa [23] = experiment: Antibacterial activity against Pseudomonas aeruginosa; type: functional
Staphylococcus aureus [24] = experiment: Antibacterial activity against Staphylococcus aureus; type: functional
Bacillus subtilis [25] = experiment: Antibacterial activity against Bacillus subtilis; type: functional
Escherichia coli [26] = experiment: Growth inhibition of Escherichia coli at 30 ug/ml; type: functional; settings: read-out: GI
Escherichia coli [27] = experiment: Growth inhibition of Escherichia coli at 10 ug/ml; type: functional; settings: read-out: GI
Escherichia coli [28] = experiment: Growth inhibition of Escherichia coli at 3 ug/ml; type: functional; settings: read-out: GI
How it was run: (§4)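 Screened against Gram-negative E. coli and P. aeruginosa and Gram-positive S. aureus and B. subtilis. Compound was tested at 3 µg/ml, and the read-out is percent growth inhibition.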

Pseudomonas aeruginosa [29] = experiment: Growth inhibition of Pseudomonas aeruginosa at 30 ug/ml; type: functional; settings: read-out: GI
Pseudomonas aeruginosa [30] = experiment: Growth inhibition of Pseudomonas aeruginosa at 10 ug/ml; type: functional; settings: read-out: GI
Pseudomonas aeruginosa [31] = experiment: Growth inhibition of Pseudomonas aeruginosa at 3 ug/ml; type: functional; settings: read-out: GI; how it was run: as §4
Staphylococcus aureus [32] = experiment: Growth inhibition of Staphylococcus aureus at 30 ug/ml; type: functional; settings: read-out: GI
Staphylococcus aureus [33] = experiment: Growth inhibition of Staphylococcus aureus at 10 ug/ml; type: functional; settings: read-out: GI
Staphylococcus aureus [34] = experiment: Growth inhibition of Staphylococcus aureus at 3 ug/ml; type: functional; settings: read-out: GI; how it was run: as §4
Bacillus subtilis [35] = experiment: Growth inhibition of Bacillus subtilis at 30 ug/ml; type: functional; settings: read-out: GI
Bacillus subtilis [36] = experiment: Growth inhibition of Bacillus subtilis at 10 ug/ml; type: functional; settings: read-out: GI
Bacillus subtilis [37] = experiment: Growth inhibition of Bacillus subtilis at 3 ug/ml; type: functional; settings: read-out: GI; how it was run: as §4

Question: For C/C(=N\Nc1nc(-c2ccc(C)cc2)cs1)c1sc(-c2ccccc2)nc1C, which MIC90 [1] is on record?
Answer: > 100 µg/mL

Question: What about the MIC90 [2] of the same compound?
Answer: > 100 µg/mL

Question: What about the IC50 [3] of the same compound?
Answer: 0.16 µg/mL (≈ 0.395 µM)

Question: What about the MIC90 [3] of the same compound?
Answer: > 100 µg/mL

Question: What about the IC50 [4] of the same compound?
Answer: 0.075 µg/mL (≈ 0.185 µM)

Question: And the MIC90 [4]?
Answer: > 100 µg/mL

Question: What about the IC50 [5] of the same compound?
Answer: 5.21 µg/mL (≈ 12.9 µM)

Question: And the MIC90 [5]?
Answer: 19.7 µg/mL (≈ 48.6 µM)

Question: What about the IC50 [6] of the same compound?
Answer: 5.29 µg/mL (≈ 13.1 µM)

Question: And the MIC90 [6]?
Answer: 57.5 µg/mL (≈ 142 µM)

Question: What about the GI50 ([7]; THP1 cells) of the same compound?
Answer: > 100 µg/mL

Question: What about the GI90 ([7]; thp-1) of the same compound?
Answer: > 100 µg/mL

Question: What about the GI50 ([8]; MCF7 cells) of the same compound?
Answer: > 100 µg/mL

Question: What about the GI90 ([8]; mcf7) of the same compound?
Answer: > 100 µg/mL

Question: And the GI50 ([9]; HCT116 cells)?
Answer: > 100 µg/mL

Question: And the GI90 ([9]; hct-116)?
Answer: > 100 µg/mL

Question: And the selectivity ratio [10]?
Answer: 1

Question: What about the selectivity ratio [11] of the same compound?
Answer: 1

Question: And the selectivity ratio [12]?
Answer: 5

Question: And the selectivity ratio [13]?
Answer: 2

Question: What about the selectivity ratio [14] of the same compound?
Answer: 1

Question: And the selectivity ratio [15]?
Answer: 1

Question: And the selectivity ratio [16]?
Answer: 5

Question: And the selectivity ratio [17]?
Answer: 2

Question: And the selectivity ratio [18]?
Answer: 1

Question: What about the selectivity ratio [19] of the same compound?
Answer: 1

Question: What about the selectivity ratio [20] of the same compound?
Answer: 5

Question: What about the selectivity ratio [21] of the same compound?
Answer: 2

Question: What about the IC50 (Escherichia coli [22]) of the same compound?
Answer: 0.454 µg/mL (≈ 1.12 µM)

Question: And the MIC (Escherichia coli [22])?
Answer: 1.43 µg/mL (≈ 3.53 µM)

Question: And the IC50 (Pseudomonas aeruginosa [23])?
Answer: 0.587 µg/mL (≈ 1.45 µM)

Question: And the MIC (Pseudomonas aeruginosa [23])?
Answer: 1.53 µg/mL (≈ 3.78 µM)

Question: And the IC50 (Staphylococcus aureus [24])?
Answer: 0.624 µg/mL (≈ 1.54 µM)

Question: What about the MIC (Staphylococcus aureus [24]) of the same compound?
Answer: 2.46 µg/mL (≈ 6.08 µM)

Question: And the IC50 (Bacillus subtilis [25])?
Answer: 0.742 µg/mL (≈ 1.83 µM)

Question: And the MIC (Bacillus subtilis [25])?
Answer: 2.95 µg/mL (≈ 7.29 µM)

Question: What about the inhibition of growth at 30 µg/mL (Escherichia coli [26]) of the same compound?
Answer: 97%

Question: What about the inhibition of growth at 10 µg/mL (Escherichia coli [27]) of the same compound?
Answer: 94.1%

Question: What about the inhibition of growth at 3 µg/mL (Escherichia coli [28]) of the same compound?
Answer: 92.2%

Question: What about the inhibition of growth at 30 µg/mL (Pseudomonas aeruginosa [29]) of the same compound?
Answer: 98.8%

Question: And the inhibition of growth at 10 µg/mL (Pseudomonas aeruginosa [30])?
Answer: 95.6%

Question: What about the inhibition of growth at 3 µg/mL (Pseudomonas aeruginosa [31]) of the same compound?
Answer: 93.4%

Question: What about the inhibition of growth at 30 µg/mL (Staphylococcus aureus [32]) of the same compound?
Answer: 97.1%

Question: And the inhibition of growth at 10 µg/mL (Staphylococcus aureus [33])?
Answer: 94%

Question: What about the inhibition of growth at 3 µg/mL (Staphylococcus aureus [34]) of the same compound?
Answer: 91.9%

Question: What about the inhibition of growth at 30 µg/mL (Bacillus subtilis [35]) of the same compound?
Answer: 96.9%

Question: What about the inhibition of growth at 10 µg/mL (Bacillus subtilis [36]) of the same compound?
Answer: 93.5%

Question: What about the inhibition of growth at 3 µg/mL (Bacillus subtilis [37]) of the same compound?
Answer: 91.3%
